Drawing on ChEMBL document CHEMBL5661979, “Pharmacological inhibition of BMK1 suppresses tumor growth through promyelocytic leukemia protein” (Cancer Cell, 2010), this text covers inhibition and IC50 for one molecule.

As a reminder, the inhibition is the drop in the measured response relative to a control, in per cent. Broadly, the IC50 is the midpoint of a concentration-inhibition curve.

Calls of active or inactive are those of the source. The calls are words filed in the database; no cut-off is given here. Some results are limits rather than exact numbers.

Experiment [1] deals with Serine/threonine-protein kinase PLK4 (Homo sapiens) (UniProt O00444). In words: Inhibition of recombinant Flag-tagged PLK4 (unknown origin) expressed in HEK293 cells at 0.08 to 10 uM in presence of 32P-gamma-ATP. Type of experiment: cell-based. The conditions noted are these: dose 0.08-10 µM.
Experiment [2] addresses Ribosomal protein S6 kinase beta-1 (Homo sapiens, UniProt P23443). In words: Inhibition of P70S6K in human HeLa cells lysate at 2 uM pre incubated for 15 mins followed by ATP acyl phosphate probe addition and measured after 10 mins by LC-MS/MS analysis relative to control. Type of experiment: subcellular. The conditions noted are these: time 25.0 min.
Experiment [3] in a line: Inhibition of CDK5/PRKX/PRKY in human HeLa cells lysate at 50 uM pre incubated for 15 mins followed by ADP acyl phosphate probe addition and measured after 10 mins by LC-MS/MS analysis relative to control. The settings on record: 25 min, condition cancer. The method in brief:
(§1)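 KiNativ profiling in HeLa lysate (5 mg/mL total protein). Lysate incubated 15 min with inhibitor at 50, 10, 2, 0.8 or 0 μM. ATP or ADP acylphosphate probe then added (5 μM final) and reacted 10 min. Reaction stopped with urea and analysed by targeted MS, using up to four fragment ions per kinase peptide-probe conjugate. % inhibition taken against untreated lysate. Run in duplicate.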

The target of experiment [4] is Ribosomal protein S6 kinase alpha-3 (Homo sapiens, UniProt P51812). As to the kind of experiment: Inhibition of RSK2 domain 2 K2 site in human HeLa cells lysate pre incubated for 15 mins followed by ADP acyl phosphate probe addition and measured after 10 mins by LC-MS/MS analysis. Type of experiment: subcellular.
Experiment [5] is described as follows: Inhibition of Wnk1/2/4 in human HeLa cells lysate pre incubated for 15 mins followed by ATP acyl phosphate probe addition and measured after 10 mins by LC-MS/MS analysis. The format is subcellular.
The target in experiment [6] is T1, Phosphatidylinositol 5-phosphate 4-kinase type-2 alpha (Homo sapiens) (UniProt P48426).
T1 sequence (whole entry): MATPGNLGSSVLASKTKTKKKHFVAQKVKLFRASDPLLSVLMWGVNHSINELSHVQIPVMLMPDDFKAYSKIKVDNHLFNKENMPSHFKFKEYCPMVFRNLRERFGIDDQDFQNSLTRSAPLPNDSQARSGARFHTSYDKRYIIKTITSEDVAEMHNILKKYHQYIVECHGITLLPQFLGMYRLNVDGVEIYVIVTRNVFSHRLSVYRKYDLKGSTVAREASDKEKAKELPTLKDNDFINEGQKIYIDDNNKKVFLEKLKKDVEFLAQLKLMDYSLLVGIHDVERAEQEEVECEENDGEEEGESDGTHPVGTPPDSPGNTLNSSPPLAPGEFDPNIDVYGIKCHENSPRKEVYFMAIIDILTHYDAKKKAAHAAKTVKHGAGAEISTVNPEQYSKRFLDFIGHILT
As to the kind of experiment: Inhibition of PIP5K2A LIP site in human HeLa cells lysate at 2 uM pre incubated for 15 mins followed by ADP acyl phosphate probe addition and measured after 10 mins by LC-MS/MS analysis relative to control. The settings on record: time 25.0 min. The format is subcellular.

The target in experiment [7] is T2, Serine/threonine-protein kinase Chk1 (Homo sapiens) (UniProt O14757).
T2 sequence (whole entry): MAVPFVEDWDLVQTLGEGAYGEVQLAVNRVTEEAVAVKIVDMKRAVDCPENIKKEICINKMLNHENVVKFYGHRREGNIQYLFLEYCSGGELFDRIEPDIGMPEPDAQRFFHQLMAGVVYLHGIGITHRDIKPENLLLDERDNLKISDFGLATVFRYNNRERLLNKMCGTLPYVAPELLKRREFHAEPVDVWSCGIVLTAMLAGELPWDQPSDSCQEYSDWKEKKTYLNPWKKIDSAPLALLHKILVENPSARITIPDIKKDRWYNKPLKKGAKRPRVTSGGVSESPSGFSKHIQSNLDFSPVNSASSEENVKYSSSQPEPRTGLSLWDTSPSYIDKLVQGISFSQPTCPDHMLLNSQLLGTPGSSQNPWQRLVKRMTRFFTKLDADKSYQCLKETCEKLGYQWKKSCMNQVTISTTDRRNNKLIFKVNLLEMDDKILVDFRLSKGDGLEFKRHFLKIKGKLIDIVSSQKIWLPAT
As to the kind of experiment: Inhibition of CHK1 in human HeLa cells lysate at 10 uM pre incubated for 15 mins followed by ATP acyl phosphate probe addition and measured after 10 mins by LC-MS/MS analysis relative to control. Type of experiment: subcellular. The conditions noted are these: time 25.0 min.

Experiment [8] deals with Mitogen-activated protein kinase kinase kinase 5 (Homo sapiens) (UniProt Q99683). In words: Inhibition of MAP3K5 in human HeLa cells lysate at 2 uM pre incubated for 15 mins followed by ATP acyl phosphate probe addition and measured after 10 mins by LC-MS/MS analysis relative to control. Type of experiment: subcellular. The settings on record: time 25.0 min.
Experiment [9] concerns the target RPS6KA1/RPS6KA2/RPS6KA3 (Homo sapiens, UniProt P51812+Q15349+Q15418). In words: Inhibition of RSK1/2/3 in human HeLa cells lysate at 50 uM pre incubated for 15 mins followed by ATP acyl phosphate probe addition and measured after 10 mins by LC-MS/MS analysis relative to control. The format is subcellular. The settings on record: time 25.0 min.
Experiment [10] deals with Cyclin-dependent kinase 10 (Homo sapiens, UniProt Q15131). In words: Inhibition of CDK10 in human HeLa cells lysate at 2 uM pre incubated for 15 mins followed by ATP acyl phosphate probe addition and measured after 10 mins by LC-MS/MS analysis relative to control. Type of experiment: subcellular. The settings on record: time 25.0 min. The method in brief: as §1
Experiment [11] deals with Epidermal growth factor receptor (Homo sapiens, UniProt P00533). As to the kind of experiment: Inhibition of EGFR in human HeLa cells lysate at 2 uM pre incubated for 15 mins followed by ATP acyl phosphate probe addition and measured after 10 mins by LC-MS/MS analysis relative to control. The format is subcellular. The settings on record: time 25.0 min.
In experiment [12] the target is T3, Non-receptor tyrosine-protein kinase TNK1 (Homo sapiens) (UniProt Q13470).
T3 sequence (whole entry): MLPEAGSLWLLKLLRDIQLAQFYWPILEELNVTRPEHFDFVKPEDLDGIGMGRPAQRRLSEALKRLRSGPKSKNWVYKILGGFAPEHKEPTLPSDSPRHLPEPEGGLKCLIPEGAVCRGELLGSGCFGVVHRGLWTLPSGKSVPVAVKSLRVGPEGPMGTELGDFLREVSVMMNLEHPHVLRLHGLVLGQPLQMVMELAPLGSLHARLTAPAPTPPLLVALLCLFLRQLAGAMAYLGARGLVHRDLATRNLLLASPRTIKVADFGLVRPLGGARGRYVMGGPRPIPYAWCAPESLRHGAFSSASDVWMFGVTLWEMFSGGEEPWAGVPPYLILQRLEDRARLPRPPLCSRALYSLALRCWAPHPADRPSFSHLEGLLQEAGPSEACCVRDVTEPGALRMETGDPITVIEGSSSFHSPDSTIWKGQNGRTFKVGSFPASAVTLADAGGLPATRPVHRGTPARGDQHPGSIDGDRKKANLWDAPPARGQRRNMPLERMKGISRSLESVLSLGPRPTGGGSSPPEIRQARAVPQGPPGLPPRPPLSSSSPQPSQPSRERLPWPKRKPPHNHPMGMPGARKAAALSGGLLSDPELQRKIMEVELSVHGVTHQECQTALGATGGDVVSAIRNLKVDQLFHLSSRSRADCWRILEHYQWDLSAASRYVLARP
In words: Inhibition of TNK1 in human HeLa cells lysate at 50 uM pre incubated for 15 mins followed by ADP acyl phosphate probe addition and measured after 10 mins by LC-MS/MS analysis relative to control. The conditions noted are these: time 25.0 min. The format is subcellular.

Mitogen-activated protein kinase kinase kinase 5 (Homo sapiens), sequence (Q99683 whole entry): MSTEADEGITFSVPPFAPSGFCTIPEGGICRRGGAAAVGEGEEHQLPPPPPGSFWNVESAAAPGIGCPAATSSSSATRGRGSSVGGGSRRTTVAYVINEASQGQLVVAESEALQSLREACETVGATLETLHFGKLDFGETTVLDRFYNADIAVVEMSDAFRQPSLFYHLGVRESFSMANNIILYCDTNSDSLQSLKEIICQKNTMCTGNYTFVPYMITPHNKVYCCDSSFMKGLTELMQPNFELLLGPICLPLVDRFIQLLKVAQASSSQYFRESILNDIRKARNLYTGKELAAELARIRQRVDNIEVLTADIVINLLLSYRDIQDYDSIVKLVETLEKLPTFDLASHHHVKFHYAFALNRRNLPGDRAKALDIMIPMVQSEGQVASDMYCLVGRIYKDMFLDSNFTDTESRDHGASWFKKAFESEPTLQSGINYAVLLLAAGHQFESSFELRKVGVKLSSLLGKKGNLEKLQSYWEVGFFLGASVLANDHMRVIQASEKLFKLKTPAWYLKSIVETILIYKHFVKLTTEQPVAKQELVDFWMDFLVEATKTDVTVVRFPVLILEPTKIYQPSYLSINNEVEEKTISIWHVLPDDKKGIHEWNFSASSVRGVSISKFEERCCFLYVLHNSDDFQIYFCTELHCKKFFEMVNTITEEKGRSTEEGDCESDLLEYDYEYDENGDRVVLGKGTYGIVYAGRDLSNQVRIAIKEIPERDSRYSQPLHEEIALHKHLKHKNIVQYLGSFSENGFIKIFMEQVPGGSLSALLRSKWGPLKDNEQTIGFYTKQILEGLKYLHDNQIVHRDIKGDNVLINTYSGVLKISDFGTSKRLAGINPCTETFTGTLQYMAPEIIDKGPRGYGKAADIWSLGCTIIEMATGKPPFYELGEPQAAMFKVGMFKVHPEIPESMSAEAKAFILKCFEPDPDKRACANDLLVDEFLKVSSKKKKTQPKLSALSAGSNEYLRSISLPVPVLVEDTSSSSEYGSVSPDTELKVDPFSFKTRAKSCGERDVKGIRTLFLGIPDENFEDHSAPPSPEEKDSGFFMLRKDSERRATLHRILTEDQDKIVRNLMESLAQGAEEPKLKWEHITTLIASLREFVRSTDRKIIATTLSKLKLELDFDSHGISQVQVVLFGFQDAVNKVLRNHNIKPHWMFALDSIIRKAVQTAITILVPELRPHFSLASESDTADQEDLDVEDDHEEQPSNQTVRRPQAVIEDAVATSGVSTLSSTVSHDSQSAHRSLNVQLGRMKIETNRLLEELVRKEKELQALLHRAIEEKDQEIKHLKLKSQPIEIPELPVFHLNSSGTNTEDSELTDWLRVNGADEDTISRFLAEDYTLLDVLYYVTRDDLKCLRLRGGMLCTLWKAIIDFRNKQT
Epidermal growth factor receptor, sequence (P00533 whole entry): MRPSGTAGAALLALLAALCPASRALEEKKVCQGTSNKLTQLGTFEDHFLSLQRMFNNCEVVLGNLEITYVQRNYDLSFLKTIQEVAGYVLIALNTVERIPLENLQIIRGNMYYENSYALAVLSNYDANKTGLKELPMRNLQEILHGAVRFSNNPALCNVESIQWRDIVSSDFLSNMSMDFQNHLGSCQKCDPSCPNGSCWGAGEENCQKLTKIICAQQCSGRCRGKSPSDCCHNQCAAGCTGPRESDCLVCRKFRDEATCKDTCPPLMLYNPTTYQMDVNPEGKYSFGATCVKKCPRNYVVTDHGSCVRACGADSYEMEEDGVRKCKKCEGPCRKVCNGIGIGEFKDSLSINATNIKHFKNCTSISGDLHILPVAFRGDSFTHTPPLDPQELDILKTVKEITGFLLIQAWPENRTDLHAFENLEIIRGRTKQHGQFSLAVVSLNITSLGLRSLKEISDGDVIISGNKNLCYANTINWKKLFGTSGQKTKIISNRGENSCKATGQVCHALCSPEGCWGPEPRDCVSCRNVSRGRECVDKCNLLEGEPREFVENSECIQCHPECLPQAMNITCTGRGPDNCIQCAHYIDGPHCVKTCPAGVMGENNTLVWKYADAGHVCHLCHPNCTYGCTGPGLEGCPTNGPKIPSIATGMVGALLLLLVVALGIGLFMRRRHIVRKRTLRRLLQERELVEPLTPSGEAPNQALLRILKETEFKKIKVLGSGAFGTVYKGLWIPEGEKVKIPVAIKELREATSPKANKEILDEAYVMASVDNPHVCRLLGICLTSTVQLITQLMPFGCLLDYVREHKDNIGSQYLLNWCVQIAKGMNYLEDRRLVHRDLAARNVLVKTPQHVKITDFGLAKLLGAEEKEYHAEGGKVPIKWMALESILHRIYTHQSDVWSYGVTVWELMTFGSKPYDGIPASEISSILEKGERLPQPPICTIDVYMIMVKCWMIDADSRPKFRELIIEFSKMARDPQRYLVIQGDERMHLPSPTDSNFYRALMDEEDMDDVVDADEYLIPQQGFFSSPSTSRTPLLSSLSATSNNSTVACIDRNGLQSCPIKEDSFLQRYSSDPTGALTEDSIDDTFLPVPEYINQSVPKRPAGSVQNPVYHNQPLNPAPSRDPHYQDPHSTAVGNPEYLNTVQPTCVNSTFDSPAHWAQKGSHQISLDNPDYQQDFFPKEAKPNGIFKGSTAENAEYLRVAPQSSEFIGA
Cyclin-dependent kinase 10, sequence (Q15131 whole entry): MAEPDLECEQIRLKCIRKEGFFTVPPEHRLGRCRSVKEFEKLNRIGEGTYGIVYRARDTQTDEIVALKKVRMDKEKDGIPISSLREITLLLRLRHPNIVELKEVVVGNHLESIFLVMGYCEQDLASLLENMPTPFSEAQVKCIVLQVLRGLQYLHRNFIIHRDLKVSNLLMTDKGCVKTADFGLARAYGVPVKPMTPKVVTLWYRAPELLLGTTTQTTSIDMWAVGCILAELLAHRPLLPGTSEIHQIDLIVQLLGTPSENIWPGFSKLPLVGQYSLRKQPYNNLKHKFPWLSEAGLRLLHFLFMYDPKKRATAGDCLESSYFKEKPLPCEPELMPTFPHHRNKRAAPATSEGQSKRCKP
Ribosomal protein S6 kinase beta-1, sequence (P23443 whole entry, looked up): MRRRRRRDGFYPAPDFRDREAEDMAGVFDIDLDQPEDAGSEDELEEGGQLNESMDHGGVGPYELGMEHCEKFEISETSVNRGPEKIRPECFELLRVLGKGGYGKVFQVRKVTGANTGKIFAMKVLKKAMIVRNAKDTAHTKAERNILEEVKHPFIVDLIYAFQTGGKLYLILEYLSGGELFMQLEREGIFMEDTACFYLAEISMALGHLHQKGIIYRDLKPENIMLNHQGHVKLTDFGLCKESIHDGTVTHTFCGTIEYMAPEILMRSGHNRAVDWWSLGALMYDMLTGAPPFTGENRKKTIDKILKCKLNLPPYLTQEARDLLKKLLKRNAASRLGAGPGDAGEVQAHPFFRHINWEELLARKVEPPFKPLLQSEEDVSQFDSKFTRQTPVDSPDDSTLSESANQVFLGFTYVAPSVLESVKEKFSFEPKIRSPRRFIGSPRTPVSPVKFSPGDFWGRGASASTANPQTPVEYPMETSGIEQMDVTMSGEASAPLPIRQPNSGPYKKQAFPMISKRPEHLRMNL
Ribosomal protein S6 kinase alpha-3, sequence (P51812 whole entry, the tested form may be a part): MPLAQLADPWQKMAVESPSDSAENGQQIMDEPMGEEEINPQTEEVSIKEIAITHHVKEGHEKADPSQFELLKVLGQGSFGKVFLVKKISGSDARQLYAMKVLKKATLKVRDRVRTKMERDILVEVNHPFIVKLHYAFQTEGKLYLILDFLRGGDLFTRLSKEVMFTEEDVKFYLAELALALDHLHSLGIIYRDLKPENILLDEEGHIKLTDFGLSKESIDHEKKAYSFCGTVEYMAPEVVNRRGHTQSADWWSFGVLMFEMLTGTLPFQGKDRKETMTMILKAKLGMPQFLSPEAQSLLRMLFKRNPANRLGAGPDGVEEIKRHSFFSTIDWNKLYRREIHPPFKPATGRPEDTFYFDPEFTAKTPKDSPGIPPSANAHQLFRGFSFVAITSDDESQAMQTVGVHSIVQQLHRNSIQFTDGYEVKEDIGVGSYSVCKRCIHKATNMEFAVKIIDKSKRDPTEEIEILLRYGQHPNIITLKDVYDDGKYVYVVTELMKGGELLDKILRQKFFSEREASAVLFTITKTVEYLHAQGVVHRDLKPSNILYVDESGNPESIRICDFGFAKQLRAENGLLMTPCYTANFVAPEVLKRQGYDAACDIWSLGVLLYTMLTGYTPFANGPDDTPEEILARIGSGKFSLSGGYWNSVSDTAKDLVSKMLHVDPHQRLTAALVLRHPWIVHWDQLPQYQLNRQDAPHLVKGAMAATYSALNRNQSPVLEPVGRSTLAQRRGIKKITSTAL

In the case of `CCOc1cc(N2CCC(O)CC2)ccc1Nc1ncc2c(n1)N(C)c1ccccc1C(=O)N2C`, in [1], the inhibition result was “Active”. Moreover, the inhibition in [2] is 7%; in experiment [6], 5.5%; in experiment [7], -9.9%; in [8], -6.5%; in experiment [9], 0.9%; in experiment [10] it was 3.7%. For the same molecule, the inhibition in experiment [11] was 2.5%; in [12], 82.2%. Further, the inhibition at 50 µM in experiment [3] was -10%. Also, the IC50 is 47 µM in experiment [4] and over 50 µM in experiment [5].
